High-throughput results as filed in PubChem.
Hits are enriched below; roughly 1.9% of the tested compounds scored in any of these assays.
LEDGF integ inh = blockers of LEDGF/p75-dependent integrase strand transfer – biochemical, TR-FRET, high throughput, primary screen; AID 743269, 2014; 0.64% of 370,000 active; inhibition, % at 3.7 µM; TR-FRET IN-LEDGF/p75 DNA integration, Eu/Cy5;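 active means inhibition above the screen-wide mean plus 3 SD, cut at about 13% in these data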;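 further: signal is the Cy5 over europium emission ratio at 671 and 618 nm; 0% = plate median of compound wells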
UHRF1 binding = UHRF1 methylated DNA binding inhibitors, primary screen, counter-screen for MBD2 inhibitor project, biochemical, TR-FRET, human UHRF1, single concentration; UHRF1 binding to methylated oligo; inhibition, % at 4.4 µM; 0.75% of 370,000 active; AID 687016, 2013; in the data active means inhibition above about 21%;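 further: UHRF1 SRA domain binding a hemimethylated CpG hairpin DNA probe; 0% = median of test compound wells and 100% = reference inhibitor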
NSD2 HMT inh = NSD2 histone methyltransferase inhibitors, primary screen, biochemical, AlphaScreen, single concentration, set 2; AID 743445, 2014; 0.54% of 310,000 active; inhibition, % at 12.5 µM; Histone-lysine N-methyltransferase NSD2 (Homo sapiens), O96028; NSD2 peptide methylation, 120 min; in the data active means inhibition above about 50%
MBD2 inh = inhibitors of MBD2 binding to methylated DNA, primary screen, biochemical, TR-FRET, DNA-binding domain, human; inhibition, % at 4.4 µM; Methyl-CpG-binding domain protein 2 (Homo sapiens), Q9UBB5; MBD2 binding to methylated oligonucleotide; 0.31% of 370,000 active; AID 686964, 2013; in the data active means inhibition above about 13%
Target sequence (Q9UBB5 whole entry, looked up, the tested form may be a part): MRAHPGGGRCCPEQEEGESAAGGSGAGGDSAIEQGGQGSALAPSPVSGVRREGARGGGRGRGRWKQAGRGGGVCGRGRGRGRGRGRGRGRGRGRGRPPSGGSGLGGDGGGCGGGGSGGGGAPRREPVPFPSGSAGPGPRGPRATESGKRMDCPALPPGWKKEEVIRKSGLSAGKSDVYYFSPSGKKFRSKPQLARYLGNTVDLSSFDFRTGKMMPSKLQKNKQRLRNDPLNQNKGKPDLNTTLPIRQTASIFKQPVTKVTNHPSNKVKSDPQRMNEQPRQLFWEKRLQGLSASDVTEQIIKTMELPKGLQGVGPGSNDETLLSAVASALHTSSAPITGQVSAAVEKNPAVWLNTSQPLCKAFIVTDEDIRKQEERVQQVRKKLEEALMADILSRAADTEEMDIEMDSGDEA
TDP2 absorb = human TDP2 enzyme inhibitors, primary screen, biochemical, epi absorbance, recombinant enzyme; Tyrosyl-DNA phosphodiesterase 2 (Homo sapiens), O95551; T5PNP hydrolysis, p-nitrophenol absorbance 415 nm; inhibition, % at 12.8 µM; 0.34% of 370,000 active; AID 720702, 2013;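 active means inhibition above the mean of all tested compounds plus 3 SD, set per campaign, cut at about 25% in these data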;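 further: 0% = DMSO with enzyme and 100% = buffer with substrate but no TDP2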
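Read-out basis: percent inhibition. System: recombinant human TDP2. Buffer or medium: Mg2+-containing Tris-HCl buffer, pH 7.5. Repeats: single replicate. Timing: reaction 2 h, 37 °C. Benchmarks: high control without enzyme, low control DMSO plus TDP2. Probe or stimulus: 5 mM T5PNP. Doses: 12.8 µM only. Measured by: epi absorbance of p-nitrophenol freed from T5PNP by hydrolysis.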
Casp6 inh = human caspase-6 inhibitors, primary screen, biochemical, VEID-R110 fluorescence, single point, set 2 | P55212 | purified caspase-6, Z-VEID-R110 cleavage fluorescence | inhibition, % at 12.5 µM | 0.53% of 350,000 active | AID 686996, 2013;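 active means mean inhibition across replicates at least about 35%, with every replicate also reaching that limit, limit read from the data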;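 further: 0% = median of neutral control wells and 100% = no fluorescence left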
Target sequence (P55212 24-179 limits assumed): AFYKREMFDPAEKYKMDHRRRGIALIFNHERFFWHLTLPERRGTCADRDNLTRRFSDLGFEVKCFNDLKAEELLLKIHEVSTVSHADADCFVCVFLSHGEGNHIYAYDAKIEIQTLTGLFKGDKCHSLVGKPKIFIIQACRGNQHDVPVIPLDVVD
Target sequence (P55212 194-293 limits assumed): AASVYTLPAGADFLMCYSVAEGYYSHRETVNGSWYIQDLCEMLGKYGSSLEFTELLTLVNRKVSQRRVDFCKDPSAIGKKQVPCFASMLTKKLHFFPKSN
* marks the source's active call; other numbers are inactive results; . = no result shown.

SMILES	LEDGF integ inh	UHRF1 binding	NSD2 HMT inh	MBD2 inh	TDP2 absorb	Casp6 inh
C[C@@H]1CCCCO[C@H](CN(C)C(=O)C2CCCCC2)[C@@H](C)CN([C@H](C)CO)C(=O)c2cc(N(C)C)ccc2O1	-2.9	50.0*	.	0.9	-3.1	0.7
Cc1cc(C(=O)O)ccc1-c1ccc(/C=C2\SC(=O)N(CC(=O)Nc3ccc4c(c3)OCO4)C2=O)o1	-1.9	23.7*	5.3	6.4	12.9	3.0
O=C([C@H]1[C@H](CO)[C@H]2Cn3c(cccc3=O)[C@H]2N1CC1CCCC1)N1CCOCC1	.	.	.	.	.	0.9
Cc1c(C=O)c(Cl)n(C)c(=O)c1C#N	4.4	-3.4	.	-5.5	39.0*	51.3*
O=C(O)c1ccc(N2C(=O)CC(N3CCN(c4cccc(Cl)c4)CC3)C2=O)cc1 (stereo not drawn)	-4.1	1.5	0.4	-0.4	-3.4	1.8
CCN(CC)c1ccc2nc3ccc(N)cc3[n+](-c3ccccc3)c2c1	-8.1	-11.1	71.8*	-10.3	-11.0	28.8
O=C1ON=C(c2ccccc2)/C1=C/c1ccccc1	1.7	-1.7	0.5	-3.5	14.1	1.6
Cc1ccc(S(=O)(=O)N(CC(=O)NN=C2CCN(C)CC2)c2ccc(C(C)C)cc2)cc1	0.2	33.7*	2.0	2.0	2.8	-2.8
COc1ccc(NC(=O)N(C)C[C@@H]2OCCCC[C@H](C)Oc3ccc(NC(=O)Cc4ccccc4)cc3C(=O)N([C@H](C)CO)C[C@@H]2C)cc1	.	.	.	.	.	-3.6
COc1ccc(NC(=O)Nc2ccc3c(c2)CC(=O)N([C@@H](C)CO)C[C@H](C)[C@H](CN(C)S(=O)(=O)c2ccc(Cl)cc2)O3)cc1	.	.	.	.	.	2.9
O=C(O)[C@@H]1[C@@H](CO)[C@@H]2Cn3c(ccc(/C=C/c4ccccc4)c3=O)[C@@H]2N1Cc1ccc2c(c1)OCO2	.	.	.	.	.	50.1*
COc1ccc(S(=O)(=O)/N=C2\C=C(Nc3ccc(O)cc3)C(=O)c3ccccc32)cc1	65.4*	-0.3	50.9*	-5.5	66.9*	78.2*
Cc1ccc(N2C(=O)NC3(CCCCC3)C2=O)cc1	-4.0	23.5*	-4.0	11.1	-5.3	.
O=C(O)CCCCCN=Cc1c(O)c2ccccc2oc1=O	-2.7	22.7*	-4.7	-3.0	0.1	.
Cc1noc(C)c1S(=O)(=O)NCc1ccc(CN(C)C)cc1	0.0	33.5*	4.4	2.9	13.8	2.4
COc1ccccc1N1CCN(C(=O)COc2cccc3ccccc23)CC1	1.2	-2.0	0.5	0.7	-8.0	2.2
O=C(c1cccs1)N1CCN(Cc2ccccn2)CC1	9.8	23.9*	2.4	10.6	17.0	-2.1
O=C(Cc1ccncc1)NCC[C@@H]1CC[C@H](NS(=O)(=O)c2ccccc2Cl)[C@H](CO)O1	.	.	.	.	.	0.3
O=C(C[C@H]1CC[C@H]2[C@@H](COC[C@@H](O)CN2Cc2ccc(Oc3ccccc3)cc2)O1)Nc1nccs1	.	.	.	.	.	-0.6
O=C(O)C1=C(C(=O)O)C2C=CC1C2	4.8	33.0*	5.9	12.0	-13.1	52.5*
C[C@@H]1CN([C@@H](C)CO)C(=O)c2cccc(NS(=O)(=O)c3ccc(Cl)cc3)c2O[C@@H]1CN(C)S(=O)(=O)c1cccs1	.	.	.	.	.	-2.2
C[C@H]1CN([C@@H](C)CO)S(=O)(=O)c2ccc(C#CCN(C)C)cc2O[C@@H]1CN(C)Cc1ccccc1	.	.	.	.	.	-0.4
O=C(O)CC1S/C(=N/N=C/c2ccc(-c3ccc(Cl)c([N+](=O)[O-])c3)o2)NC1=O (stereo not drawn)	1.3	1.5	3.3	0.9	1.4	35.4*
O=C(O)CN1C(=O)/C(=C\c2cc([N+](=O)[O-])ccc2OCc2ccccc2Cl)SC1=S	4.7	-5.9	.	2.2	14.5	35.6*
O=C(Cc1cccnc1)N[C@H]1CC[C@H](CCn2cc(Cc3ccccc3)nn2)O[C@@H]1CO	.	.	.	.	.	-8.4
SMILES	LEDGF integ inh	UHRF1 binding	NSD2 HMT inh	MBD2 inh	TDP2 absorb	Casp6 inh
CN(C)CC(=O)N1CC2(C1)[C@@H](c1ccccc1)[C@@H](CO)N2C(=O)C1CCCC1	.	.	.	.	.	-0.8
O=C1NCCCC2c3cc(O)c4ccccc4c3OC12N1CCCCC1 (stereo not drawn)	12.6	4.4	.	-3.5	56.7*	.
O=C(NCC[C@H]1CC[C@H](NC(=O)c2ccccc2F)[C@H](CO)O1)c1cnccn1	.	.	.	.	.	-0.2
CN(C(=O)Nc1ccccc1)C1CCS(=O)(=O)C1 (stereo not drawn)	1.6	1.9	-1.2	0.1	-1.5	.
O=C(NC(N1CCCCCC1)C(Cl)(Cl)Cl)c1ccccc1Cl (stereo not drawn)	-2.6	3.2	27.4	7.5	1.2	-1.7
CC1(C(=O)Nc2ccc(Cl)c(Cl)c2)CCN1C(=O)C1CCCCC1 (stereo not drawn)	1.7	22.1*	-2.7	-0.4	-15.5	9.3
CO[C@H]1CN(C)C(=O)c2cc(NC(C)=O)ccc2OC[C@H](C)N(CCC(F)(F)F)C[C@H]1C	.	.	.	.	.	2.0
O=[N+]([O-])c1cc2cccnc2c2ncccc12	-6.2	0.8	-5.9	-2.0	-2.8	3.9
Cc1ccc(NC(=O)Nc2nnc(-c3ccccc3)o2)cc1	-0.6	-1.0	-0.3	-1.3	6.7	38.4*
Cc1ccc(C(=O)CSc2nc(C)cc(=O)[nH]2)cc1	1.3	-1.1	0.4	-7.8	-2.8	.
C[C@H]1CN([C@@H](C)CO)C(=O)c2cccc(NC(=O)NC3CCCCC3)c2O[C@@H]1CN(C)Cc1ccccc1	.	.	.	.	.	1.5
Oc1[nH]c2ccccc2c1N=Nc1nc2ccccc2s1	5.4	2.3	3.1	-4.9	-13.8	.
C[C@@H]1CN([C@@H](C)CO)S(=O)(=O)c2ccc(C#Cc3ccccc3F)cc2O[C@H]1CN(C)C	.	.	.	.	.	-0.5
COc1ccc(NC(=O)N(C)C[C@H]2OCCCC[C@@H](C)Oc3ccc(N(C)C)cc3C(=O)N([C@H](C)CO)C[C@H]2C)cc1	.	.	.	.	.	4.7
O=C(O)c1ccccc1CC(CCc1ccccc1)C(=O)O (stereo not drawn)	5.0	20.8*	47.2	10.7	5.3	4.9
O=C([C@@H]1[C@@H](CO)[C@@H]2Cn3c(cccc3=O)[C@H]1N2Cc1cccc(Cl)c1)N1CCOCC1	.	.	.	.	.	-2.9
Cc1ccc(NC2=C/C(=N/S(=O)(=O)c3cccs3)c3ccccc3C2=O)cc1C	5.4	-2.6	-0.3	1.5	-0.6	0.0
CC1=C(Nc2ccc(C(=O)O)cc2)C(=O)c2ccccc2C1=O	3.1	-13.0	16.1	-15.8	1.1	.
O=C(CSc1nccc(=O)[nH]1)NCc1ccco1	2.0	33.5*	.	1.8	10.0	42.5*
